According to ChEMBL document CHEMBL4152188, “Design, synthesis and biological evaluation of C(4) substituted monobactams as antibacterial agents against multidrug-resistant Gram-negative bacteria” (Eur J Med Chem, 2018):
Converted amounts (≈) assume the structure as drawn. Values belong to the compound of their own block, whether it stands above or below them.

What was measured:
Type in all cases: functional
[1] = system: Escherichia coli; assay: Antibacterial activity against extended-spectrum beta-lactamase producing Escherichia coli isolate 212648 after 18 hrs in presence of BPL by CLSI broth microdilution method; details: isolate 212648, 18 h
Method in brief: (§1)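 CLSI broth microdilution against clinical isolates (ESBL E. coli, KPC-2 MDR K. pneumoniae, IMP-4 MDR P. aeruginosa; five per species). Iron limitation: Mueller-Hinton broth supplemented with 16 mg/liter 2,2'-bipyridyl to complex iron and induce iron uptake systems. Read-out: MIC.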

[2] = system: Klebsiella pneumoniae; assay: Antibacterial activity against KPC-2 producing Klebsiella pneumoniae isolate 209735 after 18 hrs by CLSI broth microdilution method; details: isolate 209735, 18 h
[3] = system: Klebsiella pneumoniae; assay: Selectivity index, ratio of MIC for against KPC-2 producing Klebsiella pneumoniae isolate 212232 to MIC for against KPC-2 producing Klebsiella pneumoniae isolate 212232 in presence of BPL
[4] = system: Pseudomonas aeruginosa; assay: Antibacterial activity against IMP-4 producing Pseudomonas aeruginosa isolate 207272 after 18 hrs in presence of BPL by CLSI broth microdilution method; details: isolate 207272, 18 h; method in brief: as §1
[5] = system: Klebsiella pneumoniae; assay: Antibacterial activity against KPC-2 producing Klebsiella pneumoniae isolate 209632 after 18 hrs in presence of BPL by CLSI broth microdilution method; details: isolate 209632, 18 h; method in brief: as §1
[6] = system: Pseudomonas aeruginosa; assay: Selectivity index, ratio of MIC for against IMP-4 producing Pseudomonas aeruginosa isolate 209321 to MIC for against IMP-4 producing Pseudomonas aeruginosa isolate 209321 in presence of BPL
[7] = system: Pseudomonas aeruginosa; assay: Antibacterial activity against IMP-4 producing Pseudomonas aeruginosa isolate 209471 after 18 hrs by CLSI broth microdilution method; details: isolate 209471, 18 h
[8] = system: Escherichia coli; assay: Antibacterial activity against Escherichia coli isolate 210737 after 18 hrs by CLSI broth microdilution method; details: isolate 210737, 18 h
[9] = system: Escherichia coli; assay: Selectivity index, ratio of MIC for against extended-spectrum beta-lactamase producing Escherichia coli isolate 209285 to MIC for extended-spectrum beta-lactamase producing Escherichia coli isolate 209285 in presence of BPL
[10] = system: Escherichia coli; assay: Antibacterial activity against extended-spectrum beta-lactamase producing Escherichia coli isolate 106342 after 18 hrs in presence of BPL by CLSI broth microdilution method; details: isolate 106342, 18 h; method in brief: as §1
[11] = system: Klebsiella pneumoniae; assay: Antibacterial activity against KPC-2 producing Klebsiella pneumoniae isolate 209632 after 18 hrs by CLSI broth microdilution method; details: isolate 209632, 18 h
[12] = system: Pseudomonas aeruginosa; assay: Antibacterial activity against IMP-4 producing Pseudomonas aeruginosa isolate 209471 after 18 hrs in presence of BPL by CLSI broth microdilution method; details: isolate 209471, 18 h; method in brief: as §1
[13] = system: Klebsiella pneumoniae; assay: Selectivity index, ratio of MIC for against KPC-2 producing Klebsiella pneumoniae isolate 212423 to MIC for against KPC-2 producing Klebsiella pneumoniae isolate 212423 in presence of BPL
[14] = system: Klebsiella pneumoniae; assay: Antibacterial activity against KPC-2 producing Klebsiella pneumoniae isolate 212232 after 18 hrs in presence of BPL by CLSI broth microdilution method; details: isolate 212232, 18 h; method in brief: as §1
[15] = system: Escherichia coli; assay: Antibacterial activity against Escherichia coli isolate 210737 after 18 hrs in presence of BPL by CLSI broth microdilution method; details: isolate 210737, 18 h; method in brief: as §1
[16] = system: Escherichia coli; assay: Antibacterial activity against extended-spectrum beta-lactamase producing Escherichia coli isolate 208687 after 18 hrs by CLSI broth microdilution method; details: isolate 208687, 18 h
[17] = system: Klebsiella pneumoniae; assay: Antibacterial activity against KPC-2 producing Klebsiella pneumoniae isolate 212232 after 18 hrs by CLSI broth microdilution method; details: isolate 212232, 18 h
[18] = system: Escherichia coli; assay: Antibacterial activity against extended-spectrum beta-lactamase producing Escherichia coli isolate 208687 after 18 hrs in presence of BPL by CLSI broth microdilution method; details: isolate 208687, 18 h; method in brief: as §1
[19] = system: Klebsiella pneumoniae; assay: Antibacterial activity against KPC-2 producing Klebsiella pneumoniae isolate 212423 after 18 hrs in presence of BPL by CLSI broth microdilution method; details: isolate 212423, 18 h; method in brief: as §1
[20] = system: Pseudomonas aeruginosa; assay: Selectivity index, ratio of MIC for against IMP-4 producing Pseudomonas aeruginosa isolate 209471 to MIC for against IMP-4 producing Pseudomonas aeruginosa isolate 209471 in presence of BPL
[21] = system: Escherichia coli; assay: Selectivity index, ratio of MIC for against Escherichia coli isolate 210737 to MIC for Escherichia coli isolate 210737 in presence of BPL
[22] = system: Escherichia coli; assay: Antibacterial activity against extended-spectrum beta-lactamase producing Escherichia coli isolate 209285 after 18 hrs in presence of BPL by CLSI broth microdilution method; details: isolate 209285, 18 h; method in brief: as §1
[23] = system: Pseudomonas aeruginosa; assay: Antibacterial activity against IMP-4 producing Pseudomonas aeruginosa isolate 208247 after 18 hrs in presence of BPL by CLSI broth microdilution method; details: isolate 208247, 18 h; method in brief: as §1
[24] = system: Pseudomonas aeruginosa; assay: Selectivity index, ratio of MIC for against IMP-4 producing Pseudomonas aeruginosa isolate 207272 to MIC for against IMP-4 producing Pseudomonas aeruginosa isolate 207272 in presence of BPL
[25] = system: Escherichia coli; assay: Selectivity index, ratio of MIC for against extended-spectrum beta-lactamase producing Escherichia coli isolate 208687 to MIC for extended-spectrum beta-lactamase producing Escherichia coli isolate 208687 in presence of BPL
[26] = system: Escherichia coli; assay: Antibacterial activity against extended-spectrum beta-lactamase producing Escherichia coli isolate 212648 after 18 hrs by CLSI broth microdilution method; details: isolate 212648, 18 h
[27] = system: Klebsiella pneumoniae; assay: Antibacterial activity against KPC-2 producing Klebsiella pneumoniae isolate 212229 after 18 hrs by CLSI broth microdilution method; details: isolate 212229, 18 h
[28] = system: Pseudomonas aeruginosa; assay: Antibacterial activity against IMP-4 producing Pseudomonas aeruginosa isolate 208247 after 18 hrs by CLSI broth microdilution method; details: isolate 208247, 18 h
[29] = system: Pseudomonas aeruginosa; assay: Antibacterial activity against IMP-4 producing Pseudomonas aeruginosa isolate 209321 after 18 hrs by CLSI broth microdilution method; details: isolate 209321, 18 h
[30] = system: Pseudomonas aeruginosa; assay: Antibacterial activity against IMP-4 producing Pseudomonas aeruginosa isolate 212886 after 18 hrs by CLSI broth microdilution method; details: isolate 212886, 18 h
[31] = system: Pseudomonas aeruginosa; assay: Antibacterial activity against IMP-4 producing Pseudomonas aeruginosa isolate 207272 after 18 hrs by CLSI broth microdilution method; details: isolate 207272, 18 h
[32] = system: Klebsiella pneumoniae; assay: Selectivity index, ratio of MIC for against KPC-2 producing Klebsiella pneumoniae isolate 209632 to MIC for against KPC-2 producing Klebsiella pneumoniae isolate 209632 in presence of BPL
[33] = system: Escherichia coli; assay: Selectivity index, ratio of MIC for against extended-spectrum beta-lactamase producing Escherichia coli isolate 106342 to MIC for extended-spectrum beta-lactamase producing Escherichia coli isolate 106342 in presence of BPL
[34] = system: Klebsiella pneumoniae; assay: Selectivity index, ratio of MIC for against KPC-2 producing Klebsiella pneumoniae isolate 209735 to MIC for against KPC-2 producing Klebsiella pneumoniae isolate 209735 in presence of BPL
[35] = system: Pseudomonas aeruginosa; assay: Antibacterial activity against IMP-4 producing Pseudomonas aeruginosa isolate 212886 after 18 hrs in presence of BPL by CLSI broth microdilution method; details: isolate 212886, 18 h; method in brief: as §1
[36] = system: Escherichia coli; assay: Antibacterial activity against extended-spectrum beta-lactamase producing Escherichia coli isolate 209285 after 18 hrs by CLSI broth microdilution method; details: isolate 209285, 18 h
[37] = system: Escherichia coli; assay: Antibacterial activity against extended-spectrum beta-lactamase producing Escherichia coli isolate 106342 after 18 hrs by CLSI broth microdilution method; details: isolate 106342, 18 h
[38] = system: Pseudomonas aeruginosa; assay: Antibacterial activity against IMP-4 producing Pseudomonas aeruginosa isolate 209321 after 18 hrs in presence of BPL by CLSI broth microdilution method; details: isolate 209321, 18 h; method in brief: as §1
[39] = system: Pseudomonas aeruginosa; assay: Selectivity index, ratio of MIC for against IMP-4 producing Pseudomonas aeruginosa isolate 212886 to MIC for against IMP-4 producing Pseudomonas aeruginosa isolate 212886 in presence of BPL
[40] = system: Klebsiella pneumoniae; assay: Antibacterial activity against KPC-2 producing Klebsiella pneumoniae isolate 209735 after 18 hrs in presence of BPL by CLSI broth microdilution method; details: isolate 209735, 18 h; method in brief: as §1
[41] = system: Klebsiella pneumoniae; assay: Selectivity index, ratio of MIC for against KPC-2 producing Klebsiella pneumoniae isolate 212229 to MIC for against KPC-2 producing Klebsiella pneumoniae isolate 212229 in presence of BPL
[42] = system: Klebsiella pneumoniae; assay: Antibacterial activity against KPC-2 producing Klebsiella pneumoniae isolate 212229 after 18 hrs in presence of BPL by CLSI broth microdilution method; details: isolate 212229, 18 h; method in brief: as §1
[43] = system: Klebsiella pneumoniae; assay: Antibacterial activity against KPC-2 producing Klebsiella pneumoniae isolate 212423 after 18 hrs by CLSI broth microdilution method; details: isolate 212423, 18 h
[44] = system: Escherichia coli; assay: Selectivity index, ratio of MIC for against extended-spectrum beta-lactamase producing Escherichia coli isolate 212648 to MIC for extended-spectrum beta-lactamase producing Escherichia coli isolate 212648 in presence of BPL
[45] = system: Pseudomonas aeruginosa; assay: Selectivity index, ratio of MIC for against IMP-4 producing Pseudomonas aeruginosa isolate 208247 to MIC for against IMP-4 producing Pseudomonas aeruginosa isolate 208247 in presence of BPL

MIC [1]: 64 µg/mL
MIC [2]: 16 µg/mL (≈ 29.3 µM)
MIC [4]: > 64 µg/mL
MIC [5]: 2 µg/mL
MIC [7]: > 64 µg/mL
MIC [8]: > 64 µg/mL
MIC [10]: 64 µg/mL
MIC [11]: 8 µg/mL (≈ 14.6 µM)
MIC [12]: > 64 µg/mL
MIC [14]: 2 µg/mL
MIC [15]: > 64 µg/mL
MIC [16]: 64 µg/mL (≈ 117 µM)
MIC [17]: 16 µg/mL (≈ 29.3 µM)
MIC [18]: 32 µg/mL
MIC [19]: 8 µg/mL
MIC [22]: 32 µg/mL
MIC [23]: > 64 µg/mL
MIC [26]: 64 µg/mL (≈ 117 µM)
MIC [27]: 8 µg/mL (≈ 14.6 µM)
MIC [28]: > 64 µg/mL
MIC [29]: 64 µg/mL (≈ 117 µM)
MIC [30]: > 64 µg/mL
MIC [31]: > 64 µg/mL
MIC [35]: 16 µg/mL
MIC [36]: 64 µg/mL (≈ 117 µM)
MIC [37]: 64 µg/mL (≈ 117 µM)
MIC [38]: 64 µg/mL
MIC [40]: 16 µg/mL
MIC [42]: 4 µg/mL
MIC [43]: 8 µg/mL (≈ 14.6 µM)
Structure (SMILES): CC(C)C(O/N=C(\C(=O)N[C@@H]1C(=O)N(S(=O)(=O)O)[C@@H]1CO)c1csc(N)n1)c1cc(=O)c(O)cn1O (stereo not given in full)
Selectivity Index [3]: 8
Selectivity Index [6]: 1
Selectivity Index [9]: 2
Selectivity Index [13]: 1
Selectivity Index [20]: 1 - 4
Selectivity Index [21]: 1 - 2
Selectivity Index [24]: 1 - 4
Selectivity Index [25]: 2
Selectivity Index [32]: 4
Selectivity Index [33]: 1
Selectivity Index [34]: 1
Selectivity Index [39]: >4
Selectivity Index [41]: 2
Selectivity Index [44]: 1
Selectivity Index [45]: 1 - 4

MIC [1]: 0.25 µg/mL
MIC [2]: 1 µg/mL (≈ 1.51 µM)
MIC [4]: 64 µg/mL
MIC [5]: 0.25 µg/mL
MIC [7]: 32 µg/mL (≈ 48.4 µM)
MIC [8]: 0.5 µg/mL (≈ 0.757 µM)
MIC [10]: 0.5 µg/mL
MIC [11]: 1 µg/mL (≈ 1.51 µM)
MIC [12]: 32 µg/mL
MIC [14]: 0.25 µg/mL
MIC [15]: 0.25 µg/mL
MIC [16]: 2 µg/mL (≈ 3.03 µM)
MIC [17]: 2 µg/mL (≈ 3.03 µM)
MIC [18]: 0.125 µg/mL
MIC [19]: 0.5 µg/mL
MIC [22]: 1 µg/mL
MIC [23]: > 64 µg/mL
MIC [26]: 0.5 µg/mL (≈ 0.757 µM)
MIC [27]: 1 µg/mL (≈ 1.51 µM)
MIC [28]: > 64 µg/mL
MIC [29]: 64 µg/mL (≈ 96.9 µM)
MIC [30]: > 64 µg/mL
MIC [31]: 64 µg/mL (≈ 96.9 µM)
MIC [35]: 16 µg/mL
MIC [36]: 4 µg/mL (≈ 6.05 µM)
MIC [37]: 1 µg/mL (≈ 1.51 µM)
MIC [38]: 64 µg/mL
MIC [40]: 0.5 µg/mL
MIC [42]: 0.5 µg/mL
MIC [43]: 1 µg/mL (≈ 1.51 µM)
Structure (SMILES): Cc1nnc(SC[C@@H]2[C@H](NC(=O)/C(=N\OC(c3cc(=O)c(O)cn3O)C(C)C)c3csc(N)n3)C(=O)N2S(=O)(=O)O)s1 (stereo not given in full)
Selectivity Index [3]: 8
Selectivity Index [6]: 1
Selectivity Index [9]: 4
Selectivity Index [13]: 2
Selectivity Index [20]: 1
Selectivity Index [21]: 2
Selectivity Index [24]: 1
Selectivity Index [25]: 16
Selectivity Index [32]: 4
Selectivity Index [33]: 2
Selectivity Index [34]: 2
Selectivity Index [39]: >4
Selectivity Index [41]: 2
Selectivity Index [44]: 2
Selectivity Index [45]: 1 - 4
